Screening results from PubChem BioAssay.
Only some compounds are listed: those with a hit (about 3.2% of all), similar ones and a draw of the others.
Hck Nef HTS: blocks Nef-activated human Hck kinase | AID 463187 | inhibition, % at 20 µM | P08631 | 0.68% of 220,000 active | Recombinant Hck-YEEI plus Nef, Z-Lyte FRET kinase assay;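 active = Hck-Nef kinase inhibition above about 50%, limit read from the data; inactive = inhibition below that limit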;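 note: 0% = DMSO with Hck plus Nef and 100% = Hck alone without Nef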
Target sequence (P08631 whole entry, looked up): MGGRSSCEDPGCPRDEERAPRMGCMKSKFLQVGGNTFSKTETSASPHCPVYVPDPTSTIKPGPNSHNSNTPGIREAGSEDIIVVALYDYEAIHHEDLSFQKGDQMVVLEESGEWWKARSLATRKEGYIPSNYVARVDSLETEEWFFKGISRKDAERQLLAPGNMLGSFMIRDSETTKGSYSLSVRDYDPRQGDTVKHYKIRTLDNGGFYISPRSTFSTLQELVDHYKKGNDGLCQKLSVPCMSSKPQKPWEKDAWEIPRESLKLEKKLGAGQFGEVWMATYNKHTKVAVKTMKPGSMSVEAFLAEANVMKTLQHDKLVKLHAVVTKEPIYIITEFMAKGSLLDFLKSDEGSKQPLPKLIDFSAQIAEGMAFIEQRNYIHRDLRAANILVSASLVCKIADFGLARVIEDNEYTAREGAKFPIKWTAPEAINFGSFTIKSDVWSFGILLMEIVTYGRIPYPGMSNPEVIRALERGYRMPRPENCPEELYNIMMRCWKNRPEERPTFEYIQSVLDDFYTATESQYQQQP
Mcl1-Bid inh: disrupts binding of human Mcl-1 to Bid peptide | 0.97% of 220,000 active | inhibition, % at 21.7 µM | Q07820 | TR-FRET Mcl-1/Bid-Dy647 peptide binding, 1536-well;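 active = compounds that cut the binding signal by more than half at the single screening dose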;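 note: His-tagged Mcl-1 with europium anti-His antibody binding Bid BH3 peptide; 0% = Mcl-1 plus peptide wells and 100% = peptide-only wells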
Bim-Mcl-1: disrupts Bim peptide binding to human Mcl-1. Q07820. Bead-based flow cytometry, Bim peptide-Mcl-1 binding. inhibition, % at 10 µM. 0.1% of 190,000 active. AID 1009; in the data active = inhibition above about 40%;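 note: 0% = no compound tracer wells and 100% = peptide blocker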
14-3-3 Bad inh: disrupts binding of bovine 14-3-3 zeta to phospho-Bad peptide. TR-FRET 14-3-3zeta/Dy647-pBad peptide displacement, 1 h. inhibition, % at 21.7 µM. 0.71% of 220,000 active. AID 781;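 active = inhibition above about 70%, limit read from the data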;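 note: 0% = full 14-3-3 plus peptide FRET controls and 100% = background without 14-3-3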
Calb biofilm kill: mixture kills Candida albicans biofilm cells; inhibition, % at 7.6 µM; 0.02% of 120,000 active; AID 1242; C. albicans biofilm persisters + clotrimazole, fluorescence viability; primary screen in compound mixtures of four per well;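 note: compounds exposed to preformed 24 h biofilms for 48 h; 0% = untreated biofilm control and 100% = clotrimazole plus chlorhexidine kill blank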
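Probe or stimulus – Clotrimazole 50 µg/mL co-treatment · System – C. albicans biofilms · Schedule – 24 h biofilm formation, then 48 h compound exposure, 37 °C · Evaluation – percent inhibition of biofilm viability · Technique – 2-h Alamar Blue fluorescence, 535/590 nm excitation/emission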
Mcl1 Noxa PPI: disrupts binding of human Mcl-1 to Noxa peptide | Q07820 | TR-FRET Mcl-1/Noxa peptide binding, 2 h | inhibition, % at 21.7 µM | 1.5% of 220,000 active | AID 1022;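 active = compounds that cut the protein-peptide binding signal by more than 50% relative to plate controls in a single-dose test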;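 note: His-tagged Mcl-1 with rhodamine Noxa BH3 peptide and terbium anti-His antibody; 0% = Mcl-1 plus Noxa peptide wells and 100% = peptide-only wells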
An asterisk follows results filed as active; . = no result given; [ ] = dose if it differs, or a comment.

SMILES	Hck Nef HTS	Mcl1-Bid inh	Bim-Mcl-1	14-3-3 Bad inh	Calb biofilm kill	Mcl1 Noxa PPI
COC(=O)CC1C(=O)NCCN1C(=O)Nc1ccc(Cl)cc1 (stereo not drawn)	1.7	-9.7	-3.0	-15.6	.	2.1
O=C1NC(=Nc2ccc3ccccc3c2)S/C1=C/c1ccco1	10.9	-66.2	2.0	-9.0	17.3	64.4*
COc1ccc(NC(=O)c2cc3sccc3n2Cc2ccc(F)cc2)cc1OC	2.9	57.5*	-2.0	4.7	.	-50.4
CC(=O)Nc1sc(N/N=C\c2ccccc2)nc1-c1cccs1	13.6	-38.4	-37.0	-8.5	4.8	55.4*
O=S(=O)(NNc1nccc(C(F)(F)F)n1)c1cccc(Cl)c1Cl	3.9	-12.9	.	-2.9	5.5	1.3
COc1ccc(CN2C(=O)c3cccnc3C2Nc2ccc(OC)c(Cl)c2)cc1 (stereo not drawn)	3.1	69.8*	-4.0	83.1*	.	44.3
CC(C)OCCCNC(=O)c1c(N)n(/N=C/c2cccs2)c2nc3ccccc3nc12	35.1	61.3*	-4.0	35.7	.	31.8
Cc1ccc(C(=O)N/N=C(/CC(=O)c2cccs2)C(F)(F)F)cc1	2.3	-10.9	-6.0	-19.0	25.3	34.2
COC(=O)c1cc(-c2ccc(NC(C)=O)cc2)nc2ccccc12	11.0	-19.3	0.0	-7.9	9.8	-2.4
CC(C)Cn1c(N)c(C(=O)COC(=O)c2cc(-c3ccco3)nc3ccccc23)c(=O)n(C)c1=O	4.8	22.0	1.0	2.9	.	97.0*
O=C(/C=C/c1cccc(OCc2ccccc2)c1)c1cccnc1	0.5	55.4*	-4.0	53.0	15.4	30.1
NS(=O)(=O)c1ccc(-n2cccc2C=O)cc1	2.4	-20.8	0.0	-2.5	1.4	10.7
NS(=O)(=O)c1ccc(CNC(=O)c2cc(-c3ccccc3)nc3ccccc23)cc1	26.1	-8.2	.	4.1	14.7	1.2
COc1ccc(CCNc2nc(-c3sc(N)nc3C)cs2)cc1OC	6.8	-34.4	-4.0	-3.1	.	20.5
COc1cccc(OC)c1OCCCCN1CCCC1	0.4	31.2	-6.0	74.5*	.	21.8
CCN(CC)c1ccc(NC(=O)COc2ccc(N(C)S(=O)(=O)c3cccs3)cc2)cc1	6.4	-18.0	-2.0	6.6	14.1	65.4*
COc1ccccc1CN1CCN(C(=O)c2ccncc2)CC1	0.5	41.3	0.0	83.2*	.	20.9
O=C1CCC(C(=O)N2CCCC(C(=O)c3ccc4c5c(cccc35)CC4)C2)=NN1 (stereo not drawn)	17.6	-14.9	-2.0	-6.7	12.8	-2.0
CN(CCCC[C@H](CNCc1ccc(-c2ccccc2)cc1)N1C[C@H](c2ccccc2)N(CCc2ccc(Cl)c(Cl)c2)C(=O)C1=O)Cc1ccc(-c2ccccc2)cc1	-18.7	60.7*	.	21.5	11.9	20.8
C[N+](C)(C)c1ccc(/C=N/Nc2nc(Cl)c(C#N)c(Cl)c2Cl)cc1	1.9	90.8*	-4.0	40.2	-0.3	36.9
CCOCCCNS(=O)(=O)c1ccc(OC)c(Cl)c1Cl	7.3	-6.2	0.0	2.7	13.8	-4.4
CC1CCN(CCCCOc2ccccc2[N+](=O)[O-])CC1	0.4	52.8*	1.0	84.7*	.	-0.9
O=C(O)C1CCCCC1C(=O)NCCc1ccncc1 (stereo not drawn)	-6.2	-25.3	-2.0	72.3*	.	27.5
Cc1ccccc1NC(=O)C1c2ccccc2Oc2ccccc21	3.2	-7.7	-4.0	0.5	10.9	13.6
O=C(c1ccco1)N1CCN(C(=O)c2cc(-c3ccccc3)nc3ccccc23)CC1	2.2	-2.5	-2.0	-6.8	.	8.4
SMILES	Hck Nef HTS	Mcl1-Bid inh	Bim-Mcl-1	14-3-3 Bad inh	Calb biofilm kill	Mcl1 Noxa PPI
COc1ccc(-n2nc3cc(C)c(N)c(Br)c3n2)cc1	-0.4	-28.1	2.0	-1.5	.	88.9*
O=c1c2c(ncn1CCO)nc1n2CCC1	0.0	-7.0	-1.0	-1.9	7.0	-9.2
COCCCNC(=S)N1CCC(NC(=O)Nc2ccc(C)cc2)CC1	18.7	-16.1	0.0	1.3	20.0	17.6
Cc1cccc(C)c1NC(=O)C1c2ccccc2Oc2ccccc21	0.7	81.0*	-4.0	9.7	-6.8	17.2
Cc1occc1C(=O)N/N=C/c1ccc(N(C)C)cc1	41.4	74.4*	.	41.7	32.0	36.9
Cc1cc(O)cc2c(=O)c3ccccc3sc12	7.8	-21.8	2.0	-4.1	14.6	59.0*
CCCCn1c(SCC(=O)NCCOC)nc2ccc(N3CCOCC3)cc2c1=O	-0.2	-34.4	-3.0	-0.2	.	88.8*
Cc1[nH][nH]c(=O)c1C(c1ccc(-c2ccc(Cl)cc2Cl)o1)c1c(C)[nH][nH]c1=O	3.5	-23.5	-2.0	-4.2	.	-41.0
Cc1cc(Cl)ccc1OCCCC(=O)OCC(=O)c1c(N)n(C)c(=O)n(C)c1=O	3.8	2.1	.	4.6	14.4	-6.8
O=S(=O)(c1cccs1)N1CCN(CC(O)COc2cc(Cl)ccc2Cl)CC1 (stereo not drawn)	1.6	13.1	0.0	-16.7	.	-0.1
COc1ccc(N/C(=N\c2nc(C)cc(C)n2)NC(=O)C(C)C)cc1OC	0.0	-16.7	1.0	76.2*	.	9.5
CCCCSc1nn[nH]n1	5.3	16.7	-2.0	76.0*	.	18.4
Oc1ccc(Br)cc1-c1cc(-c2ccc(Cl)cc2)n[nH]1	2.3	9.5	-2.0	1.1	.	82.0*
Cc1c(C(=O)N/N=C/c2ccc(O)c(Br)c2)sc(N)c1C#N	10.1	-23.7	6.0	4.2	15.4	72.1*
COc1ccccc1C(=O)N/C(=C/c1ccc(Br)cc1)C(=O)N1CCCC1	14.8	1.5	-3.0	-2.3	6.3	-7.5
COc1ccc(CCNC(=O)CCNS(=O)(=O)c2ccc3c(c2)CCN3C(C)=O)cc1OC	-8.7	57.6*	-3.0	-6.2	.	-7.1
O=C(O)c1cccc(NC(=O)C2CC(=O)N(Cc3ccccc3)C2)c1 (stereo not drawn)	-0.6	-6.9	-2.0	76.5*	.	12.4
CCc1cc(C(=O)Cc2nc3ccccc3s2)c(O)cc1OCC(=O)O	-4.9	-42.0	.	-4.3	1.0	-12.3
COC(=O)N1CCN(c2ccc(OC)cc2)CC1	9.0	-10.0	-3.0	8.9	.	10.9
O=C(N/N=C/C(Br)=C\c1ccccc1)c1ccco1	30.0	74.0*	.	-1.4	33.4	14.1
CCOC(=O)c1cc(-c2ccco2)nc2c1c(C)nn2-c1ccccc1	2.6	14.5	5.0	-14.7	.	56.1*
Cc1ccc(S(=O)(=O)CCC(=O)OCc2ccc(S(=O)(=O)C(C)C)cc2)cc1	-7.3	-17.1	0.0	-8.0	-18.5	4.8
FC(F)(F)c1ccc(N2CCOCC2)c(NC2=NCCCCC2)c1	0.2	14.7	-2.0	81.6*	.	11.5
Cc1nnc(SCC(=O)N2CCCC2)n(N)c1=O	13.3	-13.2	2.0	-9.7	15.0	1.6
O=C(CN1CCN(C(c2ccccc2)c2ccccc2)CC1)N1CCOCC1	1.5	27.1	-6.0	73.3*	.	29.3
